Screening results (PubChem BioAssay)
This is a sample that favours compounds with a hit; in the whole collection about 1.8% have one here.
CHRM4 antagonist = antagonists of human muscarinic M4 receptor (CHRM4). CHO-hM4 cells, ACh EC80, Fluo-8 calcium fluorescence. inhibition, % at 3 µM. hit rate 0.73% among 360,000. AID 624125;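 active = inhibition above its plate's cutoff, the mean inhibition of sample wells plus 3 SD, cut at about 27% in these data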;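 note: 0% = acetylcholine EC80 with DMSO and 100% = DMSO without agonist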
Target sequence (P08173 whole entry, looked up): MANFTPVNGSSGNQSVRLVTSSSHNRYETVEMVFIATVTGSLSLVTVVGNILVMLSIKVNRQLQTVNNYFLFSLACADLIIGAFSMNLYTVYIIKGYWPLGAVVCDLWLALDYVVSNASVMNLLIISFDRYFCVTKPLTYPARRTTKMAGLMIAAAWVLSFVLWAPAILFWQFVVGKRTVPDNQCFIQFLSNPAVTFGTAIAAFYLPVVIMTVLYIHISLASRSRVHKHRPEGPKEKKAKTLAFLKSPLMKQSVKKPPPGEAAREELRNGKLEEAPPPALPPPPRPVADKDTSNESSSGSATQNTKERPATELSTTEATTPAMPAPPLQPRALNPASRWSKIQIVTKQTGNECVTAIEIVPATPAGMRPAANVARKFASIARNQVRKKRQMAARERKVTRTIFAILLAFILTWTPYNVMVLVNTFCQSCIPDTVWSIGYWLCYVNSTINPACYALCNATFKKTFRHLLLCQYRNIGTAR
M5 ag = agonists of human muscarinic M5 receptor (CHRM5); P08912; activation, % at 3 µM; CHO-K1 hM5 cells, Fluo-8 calcium fluorescence; 0% DMSO wells, 100% maximal acetylcholine response; AID 624037; hit rate 0.19% among 360,000;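 active = activation above the run's mean over test compounds plus 3 SD, cut at about 23% in these data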;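 note: signal is peak over basal fluorescence ratio across the kinetic read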
CHRM4 agonist = CHRM4 agonism in calcium assay | P08173 | CHO-K1 hM4/Gqi5, Fluo-8 calcium fluorescence; vehicle 0%, full acetylcholine response 100% | activation, % at 3 µM | hit rate 0.14% among 360,000;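 active = activation above the run mean over all test wells plus 3 SD, cut at about 32% in these data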;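 note: peak over basal fluorescence ratio per well then scaled between controls; 0% = DMSO wells and 100% = acetylcholine at EC100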
CHRM5 antagonist = blocks acetylcholine activation of human M5 receptor. P08912. CHO-hM5 cells, Fluo-8 calcium fluorescence, ACh EC80. inhibition, % at 3 µM. hit rate 0.59% among 360,000. AID 624040;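 active = inhibition above a per-plate cutoff, the mean of that plate's test compounds plus 3 SD, cut at about 27% in these data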;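 note: 0% = acetylcholine EC80 with DMSO and 100% = DMSO without agonist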
M5 PAM = potentiates acetylcholine response at human M5 receptor; hit rate 0.3% among 360,000; activation, % at 3 µM; CHO-K1 hM5, Fluo-8 calcium, ACh EC20 PAM; 0% = ACh EC20, 100% = ACh EC100;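 active = activation above the run cutoff, the mean activation of all test compounds plus 3 SD, cut at about 18% in these data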
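Measured by: Fluo-8 calcium fluorescence; material: human M5 receptor in CHO-K1 cells; schedule: Post-acetylcholine fluorescence recording 140 s; benchmarks: low control EC20 acetylcholine (0%), high control EC100 acetylcholine (100%); read-out: Max/basal fluorescence ratio as % of EC20–EC100 ACh window; compound: single dose, 3 µM nominal final test concentration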
CHRM4 PAM = potentiates acetylcholine response at human M4 receptor | CHO-K1 hM4/Gqi5, Fluo-8 calcium fluorescence, ACh EC20; 0% = ACh EC20, 100% = maximal ACh | hit rate 0.4% among 360,000 | P08173 | activation, % at 3 µM;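 active = activation above its plate's cutoff, the mean activation of sample wells plus 3 SD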
Starred values were filed as active, the others as inactive.

SMILES | CHRM4 antagonist | M5 ag | CHRM4 agonist | CHRM5 antagonist | M5 PAM | CHRM4 PAM
CC(=O)OCCN(CCCn1c(-c2ccncc2)nc2ccccc21)c1nc(CN2CCCCC2)cs1 | 8 | -10 | 3 | 7 | -3 | -10
CCOC(=O)C1CCN(C(=O)COc2ccc3c(C)cc(=O)oc3c2)CC1 | -1 | 0 | 3 | 13 | -3 | 6
COc1ccc(C/C(C)=N/NC(=O)c2ccc(Cl)cc2)cc1 | 0 | 4 | 1 | -5 | -3 | 1
Cc1cc(C)n2nc(SCC(=O)N3CCCC3)nc2n1 | -12 | 4 | 1 | -13 | 24* | 8
CC(=O)O[C@]1(C(C)=O)CC[C@H]2[C@@H]3C=C(C)C4=CC(=O)CC[C@@H]4[C@H]3CC[C@@]21C | 17 | -1 | 1 | 6 | -6 | -10
O=C(C1CC1)N1c2ccccc2Sc2ccccc21 | 6 | -23 | -2 | 9 | -14 | -12
CC(=O)c1cccc(NC(=O)c2ccc(C)o2)c1 | 10 | 0 | 1 | 10 | -3 | -1
O=C(CNC(=O)c1ccc2c(c1)OCCO2)N/N=C/c1ccc([N+](=O)[O-])cc1 | -7 | -2 | 1 | -2 | 8 | 5
O=[N+]([O-])c1ccccc1CNc1ccc(F)c(Cl)c1 | 1 | -2 | 0 | 13 | -7 | -2
O=c1c(-c2ccco2)[n+]([O-])c2ccccc2n1OCc1c(F)cccc1F | -13 | 9 | 5 | -15 | 19* | 0
O=C(OC1CCCCC1=O)c1ccc(F)c(S(=O)(=O)N2CCOCC2)c1 (configuration not stated) | 0 | 4 | 2 | 0 | -3 | -2
COc1ccc(-c2csc(NC(=O)c3c(OC)cccc3OC)n2)cc1 | -12 | 5 | 1 | 7 | 4 | 9
COC(=O)c1ccc(/C=C/c2c(-c3ccc(OC)cc3)oc3ccccc23)cc1 | 5 | 3 | 1 | -6 | 4 | 26*
O=C(C1CCCN(S(=O)(=O)c2ccc(Br)cc2)C1)N1CCOCC1 (configuration not stated) | 4 | 1 | 3 | 7 | 1 | 0
CCCNC(=O)C1CCC(CNS(=O)(=O)c2cccc3nsnc23)CC1 (configuration not stated) | 3 | -4 | 1 | -1 | 6 | 16*
O=C1N2CCCc3cccc(c32)C12Nc1ccccc1S2 (configuration not stated) | 7 | -1 | 1 | 24 | 0 | 9
COc1ccc([C@H]2CC(=O)C=C(c3ccc(C(F)(F)F)c(C(F)(F)F)c3)C2)cc1OC | -25 | -1 | 1 | -8 | 20* | 4
O=C(NC(=S)NNC(=O)c1cccs1)c1ccco1 | 8 | -2 | 1 | 4 | -4 | -6
COc1ccc(C)cc1S(=O)(=O)N1CCN(C(=O)c2ncoc2-c2cccc(C)c2)CC1 | -3 | -6 | 6 | 28* | -8 | -2
Cc1csc(NC(=O)C2CC(=O)N(c3ccc4c(c3)OCCO4)C2)n1 (configuration not stated) | -4 | 3 | 3 | -1 | -6 | -2
O=C1Nc2ccccc2/C1=C/C(=O)c1cccs1 | 8 | 8 | 5 | 16 | 19* | -9
CNc1ccc(Br)cc(C(=O)/C=C/c2ccc(OC)cc2OC)c1=O | -13 | 1 | 0 | -6 | -5 | 3
COc1ccc(C[C@@H]2CN3C(=NC[C@@H]3Cc3ccc(O)cc3)N2C[C@H](C)NC(=O)CCC2CCCCC2)cc1 | 28* | -12 | -1 | 5 | -13 | -13
COC(=O)c1cc(S(=O)(=O)NCc2ccc(S(N)(=O)=O)cc2)oc1C | -1 | 0 | 0 | 6 | -3 | -3
Cc1ccc(COc2coc(CN3CCN(C(=O)c4ccco4)CC3)cc2=O)cc1 | -8 | 0 | 1 | 5 | 3 | 13
SMILES | CHRM4 antagonist | M5 ag | CHRM4 agonist | CHRM5 antagonist | M5 PAM | CHRM4 PAM
COc1cccc(NC(=O)Cn2nc(Cc3cccnc3)c3ccccc3c2=O)c1 | 59* | -1 | 0 | 6 | -9 | -13
NNC(=O)c1ccc(COCC(F)(F)F)cc1 | 3 | 3 | 11 | 6 | -9 | -25
O=C(Nc1ccc(Cl)c(Cl)c1)Nc1ccccc1O | 16 | 3 | 18 | 42* | -25 | -9
CC1(C(=O)Nc2ccccc2F)CCN1C(=O)Cc1cc(F)ccc1F (configuration not stated) | -6 | -1 | 0 | 4 | -2 | -5
O=C(NCC(c1ccco1)N1CCc2ccccc21)c1cccc([N+](=O)[O-])c1 (configuration not stated) | -20 | -5 | 6 | 6 | 0 | -1
Clc1cccc(NCc2ccccc2)n1 | 0 | -5 | 4 | 7 | -1 | 22*
CC(=O)Nc1ccc(S(=O)(=O)N2CCC(C(=O)NCCC(=O)Nc3ccccc3)CC2)cc1 | -23 | -2 | 2 | -19 | 20* | 8
CSc1cccc(NC(=S)N(CCN(C)C)C(C)c2ccccn2)c1 (configuration not stated) | 33* | -1 | 7 | 3 | -6 | 16
NNC(=O)c1cc(NS(=O)(=O)c2cccs2)cc(NS(=O)(=O)c2cccs2)c1 | -6 | 2 | 0 | 4 | 5 | 1
CC1(C)O[C@@H]2C[C@H]3[C@@H]4C[C@H](F)C5=CC(=O)C=C[C@]5(C)[C@@]4(F)[C@@H](O)C[C@]3(C)[C@]2(C(=O)CO)O1 | -15 | 2 | 1 | 6 | 2 | 5
Fc1ccc(CNC(=S)Nc2ccc(Cl)cc2)cc1 | 5 | 2 | 12 | 31* | -23 | -13
CCCCNC(=O)C[C@@H]1C[C@@]2(C(=O)OC)CCCCC=C2N(Cc2ccc3c(c2)OCO3)C1=O | -15 | 5 | 22 | 3 | -15 | -12
NC(=O)C(c1ccccc1)C1CCCC1 (configuration not stated) | -1 | -1 | 1 | -11 | -3 | 5
Cc1nc2nc(C)n(CCN3CCOCC3)c(=O)c2c(-c2cccc([N+](=O)[O-])c2)c1C(=O)CCCCCCCCCCN1CCC(c2ccccc2)(c2ccccc2)CC1 | 95* | -6 | 21 | 96* | -44 | -12
c1ccc(C(Cc2nc(-c3ccncc3)no2)c2ccccc2)cc1 | 18 | 0 | 1 | 31* | -16 | -11
CCN(C(=O)COC(=O)c1c(C)c(-c2ccccc2)nc2ccccc12)C1CCS(=O)(=O)C1 (configuration not stated) | 5 | 25* | 7 | -2 | -2 | -7
S=C(NCCc1ccc(Cl)cc1)Nc1ccc(Cl)cc1Cl | 9 | -2 | 7 | 35* | -18 | -16
